Laboratory results taken from article PMC4800303 (British Journal of Cancer, 2016).
Values after ≈ are worked out from the molar mass of the structure shown.

What was measured:
[1] = Pharmacokinetics in xenograft tumour-bearing mice; assay type: in vivo; settings: vemurafenib and abemaciclib coadministered; data not shown
[2] = system: Total Rb; test: Abemaciclib-mediated inhibition of Total Rb in xenograft tumours; assay type: in vivo, mice; settings: 50 mg kg^−1 every day
In short: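 Colo-205 xenograft mice given abemaciclib 50 mg kg⁻¹ orally once daily for 56 days; tumour collected at 28 and 56 days, n=5 per time point. Tumour lysates assayed for Total Rb alongside pRb, TopoIIα and pHH3. Data were added to a refit of the cell-cycle PK/PD model.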

[3] = system: phospho-(ser780)-Rb (pRb); assay type: in vivo, mice; settings: Mus musculus, COLO 205, read-out: IC50,Abemaciclib
In short: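 Semimechanistic PK/PD model with four sequential transit compartments (early G1, late G1, S, G2/M). pRb, TopoIIα and pHH3 represent late G1, S and G2/M phase density. Model refitted to colo-205 xenograft biomarker data, including Total Rb after single or daily oral 50 mg kg⁻¹ abemaciclib. Population approach for longitudinal data. IC50 is an estimated model parameter.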

[4] = system: BRAF-mutated (V600E/K) metastatic melanoma; settings: pivotal phase III registration trial; ref Chapman et al., 2011; cited from earlier work
[5] = system: Cyclin D1; test: Biomarker model: effect of vemurafenib on Cyclin D1 in A375 xenograft tumours; assay type: in vivo, mice
In short: (§1)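 A375 xenograft mice given single oral vemurafenib: 15 mg kg⁻¹ with blood and tumour at 1, 2, 6, 12, 24, 48 h; 7.5, 30 or 60 mg kg⁻¹ with sampling at 4, 8, 24 h; n=5 per time point. Tumour biomarkers expressed as percentage of vehicle control. Plasma PK fitted by one-compartment model with saturable absorption; indirect response model links concentration to pMEK, driving pERK; values from model fitting/simulation.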

[6] = system: pRb; test: Biomarker model: effect of vemurafenib on pRb in A375 xenograft tumours; assay type: in vivo, mice; settings: Mus musculus, A-375, read-out: Inhibition of pRb
In short: as §1

[7] = system: phospho-(thr202/tyr204)-ERK (pERK); test: Biomarker model: effect of vemurafenib on pERK in A375 xenograft tumours; assay type: in vivo, mice
In short: as §1

[8] = system: phospho-(ser217/221)-mitogen-activated protein kinase kinase (pMEK); assay type: in vivo, mice; settings: after a 15 mg kg^−1 dose of vemurafenib
In short: as §1

[9] = system: A375 xenograft tumours; test: Tumour growth inhibition and tumour model in A375 xenograft tumours; assay type: in vivo, mice; settings: continuous vemurafenib treatment; estimated
In short: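 A375 xenograft mice received vemurafenib 15 mg kg⁻¹ twice daily for 48 days to allow resistance. They then received abemaciclib 90 mg kg⁻¹ daily or continued vemurafenib for 28 days (n=8 per group), with vehicle controls (n=8). Tumour size was measured every 3–4 days for ∼13 weeks. Time to resistance was estimated by the tumour growth model with a modulator compartment.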

[10] = after a 15 mg kg^−1 dose of vemurafenib
[11] = continuous vemurafenib, at time to resistance (∼30 days), model

Structure (SMILES): CCN1CCN(Cc2ccc(Nc3ncc(F)c(-c4cc(F)c5nc(C)n(C(C)C)c5c4)n3)nc2)CC1 [abemaciclib]
- Pharmacokinetics after coadministration [1]: neither vemurafenib nor abemaciclib exhibited altered pharmacokinetics after coadministration
- Inhibition of Total Rb [2]: ~40%
- IC50 [3]: 4.99 ng/mL (≈ 9.85 nM)

Structure (SMILES): CN(C)/N=N/c1[nH]cnc1C(N)=O [dacarbazine]
- Progression-free survival (PFS) [4]: 1.6 months

Structure (SMILES): CCCS(=O)(=O)Nc1ccc(F)c(C(=O)c2c[nH]c3ncc(-c4ccc(Cl)cc4)cc23)c1F [vemurafenib]
- inhibition at 15 mg/kg ([5]; Mus musculus, A-375, read-out: Inhibition of Cyclin D1): 33%
- Time of maximum inhibition of Cyclin D1 [5, 10]: 10 h
- Elevation of Cyclin D1 over baseline at resistance [5, 11]: nearly twofold
- Pharmacokinetics after coadministration [1]: neither vemurafenib nor abemaciclib exhibited altered pharmacokinetics after coadministration
- Progression-free survival (PFS) [4]: 5.3 months
- inhibition at 15 mg/kg [6]: 50%
- Time of maximum inhibition of pERK [7, 10]: 2 h
- Elevation of pERK over baseline at resistance [7, 11]: nearly twofold
- Time of maximum inhibition of pMEK [8]: 2 h
- Time to resistance [9]: ~30 days
